Hits are enriched below; roughly 29% of the tested compounds scored in any of these assays.
CYP2C19 inhib – human CYP2C19 inhibition; P33261; inhibition, % at 5 µM; 96,000 tested, 21% active; CYP2C19 Supersomes, luciferin-H EGE luminescence, 30 min;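 active = CYP2C19 inhibition above a set limit at 5 µM in the primary screen, cut at about 50% in these data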
Target sequence (P33261 whole entry, looked up): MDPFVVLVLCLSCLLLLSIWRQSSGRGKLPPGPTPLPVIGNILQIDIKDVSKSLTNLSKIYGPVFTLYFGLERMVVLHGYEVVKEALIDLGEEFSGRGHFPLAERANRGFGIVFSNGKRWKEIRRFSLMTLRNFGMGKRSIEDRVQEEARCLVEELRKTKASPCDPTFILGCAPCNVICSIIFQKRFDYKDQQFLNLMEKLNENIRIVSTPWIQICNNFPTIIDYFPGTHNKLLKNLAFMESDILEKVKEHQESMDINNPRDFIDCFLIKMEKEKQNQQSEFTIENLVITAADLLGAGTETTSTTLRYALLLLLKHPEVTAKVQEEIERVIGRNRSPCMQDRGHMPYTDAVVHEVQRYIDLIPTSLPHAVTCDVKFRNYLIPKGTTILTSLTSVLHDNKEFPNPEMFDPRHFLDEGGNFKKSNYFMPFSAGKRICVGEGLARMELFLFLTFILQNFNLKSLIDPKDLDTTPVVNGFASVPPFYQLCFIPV
Ecoli tolC – E. coli tolC mutant growth inhibition. E. coli BW25113 tolC mutant growth, OD615. 65,000 tested, 2.2% active. growth inhibition, % at 10 µM (by protocol). AID 573;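 active = growth inhibition at or above a cutoff equal to the mean over every tested compound plus 3 SD, cut at about 60% in these data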;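 note: growth measured after 20 h incubation at 37 °C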
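Signal: optical density read at 615 nm; Assay system: E. coli ΔtolC::kan strain BW25113; Times: 20 h incubation with compound, 37 °C; Dosing: 10 µM final, single dose.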
CYP2C9 inhib – inhibitors of human CYP2C9 | P11712 | CYP2C9 Supersomes, luciferin-H conversion, luminescence | inhibition, % at 5 µM | 96,000 tested, 20% active | AID 777;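 active = blocking of liver enzyme CYP2C9 beyond about 50% at 5 µM, limit read from the data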
Ecoli WT expand – growth inhibitors of E. coli BW25113 wild type; OD600 absorbance; 98,000 tested, 0.15% active; AID 710; growth inhibition, % at 100 µM;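 active = growth inhibition above about 50% at one test dose, limit read from the data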;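 note: growth measured after 20 h incubation at 37 °C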
CYP2C9 activ – CYP2C9 (human) activation | 96,000 tested, 1.4% active | activation factor at 5 µM | recombinant CYP2C9, luciferin-H conversion, luminescence; hits give high values; factor 1 = untreated enzyme, 0 = blocked | P11712;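 active = activation factor of 2 or more for CYP2C9 at a 5 µM dose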
CYP2C19 act – increases human CYP2C19 enzyme activity. P33261. recombinant CYP2C19, luciferin-H EGE luminescence; hits give high values; 0 = fully inhibited enzyme, 1 = untreated enzyme. activation factor at 5 µM. 96,000 tested, under 10 active. AID 1025;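 active = activation factor of at least 2 at 5 µM in the primary screen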
Numbers stand for hits; – = inactive; · = no result given.

SMILES	CYP2C19 inhib	Ecoli tolC	CYP2C9 inhib	Ecoli WT expand	CYP2C9 activ	CYP2C19 act
CN1CCN(c2ccc(NC(=O)CSc3ccccc3)cc2F)CC1	–	·	–	–	–	–
COc1cc(NC(=O)C2CCCCC2)c(OC)cc1NC(=O)CN1CCCCC1	–	–	–	–	–	–
CCOC(=O)c1[nH]c(C)c(C(=O)Nc2ccc(C)c(F)c2)c1C	–	–	–	–	–	–
CCCNS(=O)(=O)c1cc(Br)cc2c1N(C(=O)CC)CC2	–	–	–	–	–	–
CCOc1cc(CNc2ccc(O)cc2)cc(Br)c1OCc1ccccc1F	–	·	–	–	–	–
O=C(Cn1c(NCCCO)nc2ccccc21)c1cccc(Br)c1	75.7	–	81.7	–	–	–
CCOC(=O)C1=C(N)OC2=C(C(=O)CC(C)(C)C2)C1c1ccco1 (stereo not given)	–	–	–	–	–	–
CN(C)c1ccc(/C=C(/NC(=O)c2ccccc2)C(=O)N/N=C/c2ccc([N+](=O)[O-])c(O)c2)cc1	–	·	–	–	–	–
Cc1cc(NC(=O)CCC(=O)N(c2ccccc2)C(C(=O)NCC2CCCO2)c2cccnc2)no1 (stereo not given)	–	–	–	–	–	–
Cc1ccc(OCCn2nc3ccccc3n2)c(C)c1	–	–	–	–	–	–
COc1cccc(/C(O)=C2/C(=O)C(=O)N(Cc3cccnc3)C2c2ccco2)c1 (stereo not given)	–	·	89	–	–	–
Cc1ccc(OCCCCn2ccnc2)c(Cl)c1	100	–	98	–	–	–
CC(C)n1c(-c2ccco2)csc1=Nc1cccnc1	64.9	–	60.5	–	–	–
CC(=O)OC(/C(O)=C(\C#N)c1nc2ccccc2[nH]1)c1ccccc1 (stereo not given)	–	–	66	–	–	–
Cc1nc2nc(-c3ccccc3)cn2nc1C	52	–	–	–	–	–
C/C(N)=C(/C#N)C(=O)COC(=O)c1ccc(C)c(S(=O)(=O)N2CCCCC2)c1	81	·	62	–	–	–
COc1ccc(-n2c(SC)nnc2-c2c[nH]c3ccccc23)cc1	–	–	–	–	–	–
CCNc1ccc2c(Cl)cc(=O)oc2c1	–	–	–	–	–	–
CCCCS(=O)CC(O)COCC (stereo not given)	–	·	–	–	–	–
Cc1nc2scc(-c3ccc(Cl)cc3)c2c(=O)o1	–	·	–	–	–	–
O=c1oc2ccccc2n1CSc1nc2ccccc2s1	100	–	84	–	–	–
COc1cccc(CSc2nnc(CSc3nc4nc(C)cc(C)n4n3)s2)c1	98	·	–	–	–	–
CC(C)COC(=O)C(C#N)c1nc2ccccc2nc1N1CCN(Cc2ccc3c(c2)OCO3)CC1 (stereo not given)	–	–	79	–	–	–
O=C(Nn1c(=O)[nH]c2ccccc2c1=O)c1ccco1	–	·	–	–	–	–
CC1CCC(NC(=O)CC2Oc3ccccc3NC2=O)CC1 (stereo not given)	–	–	–	–	2.3	–
SMILES	CYP2C19 inhib	Ecoli tolC	CYP2C9 inhib	Ecoli WT expand	CYP2C9 activ	CYP2C19 act
CCOC(=O)c1c(C)oc2c1c1c(c3ccccc32)OCN(Cc2cccnc2)C1	–	–	54	–	–	–
CCN(CC)S(=O)(=O)c1ccc(NC(=O)CC(NC(C)=O)c2ccccc2)cc1 (stereo not given)	–	·	86	–	–	–
O=C(N1CCOCC1)N1CCN(c2ccccn2)CC1	–	–	–	–	–	–
CCn1c(SCC(=O)N2CCN(c3ccccc3)CC2)nnc1-c1ccoc1C	–	–	–	–	–	–
Cc1cc(NC(=O)c2cnn3c(C(F)(F)F)cc(-c4ccc(Br)cc4)nc23)no1	–	·	–	–	–	–
Cc1cccc(C)c1NC(=O)c1c(C)nn(-c2ccccc2)c1Cl	51	·	–	–	–	–
CCN(CC)S(=O)(=O)c1ccc(NC(=O)C(OC)c2ccccc2)cc1 (stereo not given)	–	–	55	–	–	–
Cc1ccc(CNC(=O)c2cnc(-c3ccccn3)nc2C(F)(F)F)cc1	–	·	–	–	–	–
CCN(CC)C(=O)N1c2ccccc2C=Cc2ccccc21	63	·	–	–	–	–
O=C(Cn1c(=O)oc2cc(S(=O)(=O)N3CCCC3)ccc21)N1CCc2ccccc2C1	–	·	63.7	–	–	–
N#Cc1ccc(Oc2cccnc2)cc1C#N	–	–	–	–	–	–
CC(C)=C1C2C=CC1C(C(=O)Nc1cccc(C)c1)C2C(=O)O (stereo not given)	–	–	–	–	–	–
CCOC(=O)/C(C#N)=C\C=C1C=CN(C)C=C1	–	·	–	–	–	–
O=C(CSc1cn(CCNC(=O)c2ccccc2)c2ccccc12)NCc1ccco1	99	–	97	–	–	–
Cc1cc(C)n2nc(SCc3nnc(SCc4ccccc4Cl)s3)nc2n1	–	·	–	–	–	–
O=C1N(c2ccc(Cl)c(Cl)c2)CN(Cc2ccccc2)CN1n1cnnc1	–	–	–	–	–	–
Cc1ccc(C(=O)N(c2ccccn2)C(C)c2ccco2)cc1 (stereo not given)	80	–	–	–	–	–
CCc1c(O)nc(SCC(=O)Nc2ccccc2)n(-c2ccccc2)c1=O	–	–	–	–	–	–
Cn1nc(OC(=O)Nc2ccc(Cl)cc2)cc1C(F)(F)F	–	·	–	–	–	–
CC(C)CC(C(=O)OCC(=O)Nc1ncc(Cl)cc1Cl)N1C(=O)c2ccccc2C1=O (stereo not given)	–	·	–	–	–	–
COc1ccc(CN2CCC(C(=O)N3CCN(c4ccccc4F)CC3)CC2)cc1OC	·	–	·	–	·	·
Cc1cc(C(=O)CSc2nnc3c(Cl)cc(Cl)cn23)c(C)n1C	–	·	–	–	–	–
CCN(CC)c1ccc(CN2CCCCCC2)cc1	–	·	–	–	–	–
O=C(Nc1nccs1)c1ccc(COc2ccccc2Br)o1	88	–	91	–	–	–
Cc1nc2ccccc2c(=O)n1/N=C/c1ccc(O)cc1	–	–	–	–	–	–
SMILES	CYP2C19 inhib	Ecoli tolC	CYP2C9 inhib	Ecoli WT expand	CYP2C9 activ	CYP2C19 act
Cc1nn(Cc2ccccc2Cl)c2sc(C(=O)NCc3ccc4c(c3)OCO4)cc12	92	·	99	–	–	–
CCCCOC(=O)Cn1c(=O)oc2ccc(C)cc21	–	–	–	–	2.2	–
Cc1cc(OCC(=O)Nc2ccncc2)cc(C)c1Br	99.5	·	99.0	–	–	–
CSc1ccc(C2C(C#N)=C(N)Oc3cc4c(cc32)OCO4)cc1 (stereo not given)	–	–	–	–	–	–
COCC(=O)Oc1c(S(=O)(=O)c2ccc(C)cc2)c(C)nn1-c1ccccc1	–	–	81	–	–	–
CSc1nc2n(n1)C(c1ccccn1)C1=C(CC(C)(C)CC1=O)N2 (stereo not given)	–	·	–	–	–	–

Bioassay records deposited in PubChem BioAssay by several laboratories.
